Test results reported in ChEMBL document CHEMBL2163270, “Design and in vitro activities of N-alkyl-N-[(8-R-2,2-dimethyl-2H-chromen-6-yl)methyl]heteroarylsulfonamides, novel, small-molecule hypoxia inducible factor-1 pathway inhibitors and anticancer agents” (J Med Chem, 2012).
Values after ≈ are worked out from the molar mass of the structure shown. Active and inactive are the calls of the source. The calls are words filed in the database; no cut-off is given here.

Key:
LN-229 = assay: Inhibition of luciferase activity in human LN229-Lux cells at 2.5 to 10 uM incubated for 1 hr under normoxia followed by 24 hrs under hypoxia by reporter gene assay; format: functional, cell-based
[1] = biological target: Histone acetyltransferase p300 (Homo sapiens) (UniProt Q09472); assay: Inhibition of P300 CH1 domain-mediated HIF1 transcriptional activity in human LN229-V6R cells assessed as reduction in luciferase activity incubated for 1 hr under normoxia followed by 24 hrs under hypoxia by reporter gene assay; format: cell-based
Sequence of Histone acetyltransferase p300 (Homo sapiens) (Q09472 whole entry, the tested form may be a part): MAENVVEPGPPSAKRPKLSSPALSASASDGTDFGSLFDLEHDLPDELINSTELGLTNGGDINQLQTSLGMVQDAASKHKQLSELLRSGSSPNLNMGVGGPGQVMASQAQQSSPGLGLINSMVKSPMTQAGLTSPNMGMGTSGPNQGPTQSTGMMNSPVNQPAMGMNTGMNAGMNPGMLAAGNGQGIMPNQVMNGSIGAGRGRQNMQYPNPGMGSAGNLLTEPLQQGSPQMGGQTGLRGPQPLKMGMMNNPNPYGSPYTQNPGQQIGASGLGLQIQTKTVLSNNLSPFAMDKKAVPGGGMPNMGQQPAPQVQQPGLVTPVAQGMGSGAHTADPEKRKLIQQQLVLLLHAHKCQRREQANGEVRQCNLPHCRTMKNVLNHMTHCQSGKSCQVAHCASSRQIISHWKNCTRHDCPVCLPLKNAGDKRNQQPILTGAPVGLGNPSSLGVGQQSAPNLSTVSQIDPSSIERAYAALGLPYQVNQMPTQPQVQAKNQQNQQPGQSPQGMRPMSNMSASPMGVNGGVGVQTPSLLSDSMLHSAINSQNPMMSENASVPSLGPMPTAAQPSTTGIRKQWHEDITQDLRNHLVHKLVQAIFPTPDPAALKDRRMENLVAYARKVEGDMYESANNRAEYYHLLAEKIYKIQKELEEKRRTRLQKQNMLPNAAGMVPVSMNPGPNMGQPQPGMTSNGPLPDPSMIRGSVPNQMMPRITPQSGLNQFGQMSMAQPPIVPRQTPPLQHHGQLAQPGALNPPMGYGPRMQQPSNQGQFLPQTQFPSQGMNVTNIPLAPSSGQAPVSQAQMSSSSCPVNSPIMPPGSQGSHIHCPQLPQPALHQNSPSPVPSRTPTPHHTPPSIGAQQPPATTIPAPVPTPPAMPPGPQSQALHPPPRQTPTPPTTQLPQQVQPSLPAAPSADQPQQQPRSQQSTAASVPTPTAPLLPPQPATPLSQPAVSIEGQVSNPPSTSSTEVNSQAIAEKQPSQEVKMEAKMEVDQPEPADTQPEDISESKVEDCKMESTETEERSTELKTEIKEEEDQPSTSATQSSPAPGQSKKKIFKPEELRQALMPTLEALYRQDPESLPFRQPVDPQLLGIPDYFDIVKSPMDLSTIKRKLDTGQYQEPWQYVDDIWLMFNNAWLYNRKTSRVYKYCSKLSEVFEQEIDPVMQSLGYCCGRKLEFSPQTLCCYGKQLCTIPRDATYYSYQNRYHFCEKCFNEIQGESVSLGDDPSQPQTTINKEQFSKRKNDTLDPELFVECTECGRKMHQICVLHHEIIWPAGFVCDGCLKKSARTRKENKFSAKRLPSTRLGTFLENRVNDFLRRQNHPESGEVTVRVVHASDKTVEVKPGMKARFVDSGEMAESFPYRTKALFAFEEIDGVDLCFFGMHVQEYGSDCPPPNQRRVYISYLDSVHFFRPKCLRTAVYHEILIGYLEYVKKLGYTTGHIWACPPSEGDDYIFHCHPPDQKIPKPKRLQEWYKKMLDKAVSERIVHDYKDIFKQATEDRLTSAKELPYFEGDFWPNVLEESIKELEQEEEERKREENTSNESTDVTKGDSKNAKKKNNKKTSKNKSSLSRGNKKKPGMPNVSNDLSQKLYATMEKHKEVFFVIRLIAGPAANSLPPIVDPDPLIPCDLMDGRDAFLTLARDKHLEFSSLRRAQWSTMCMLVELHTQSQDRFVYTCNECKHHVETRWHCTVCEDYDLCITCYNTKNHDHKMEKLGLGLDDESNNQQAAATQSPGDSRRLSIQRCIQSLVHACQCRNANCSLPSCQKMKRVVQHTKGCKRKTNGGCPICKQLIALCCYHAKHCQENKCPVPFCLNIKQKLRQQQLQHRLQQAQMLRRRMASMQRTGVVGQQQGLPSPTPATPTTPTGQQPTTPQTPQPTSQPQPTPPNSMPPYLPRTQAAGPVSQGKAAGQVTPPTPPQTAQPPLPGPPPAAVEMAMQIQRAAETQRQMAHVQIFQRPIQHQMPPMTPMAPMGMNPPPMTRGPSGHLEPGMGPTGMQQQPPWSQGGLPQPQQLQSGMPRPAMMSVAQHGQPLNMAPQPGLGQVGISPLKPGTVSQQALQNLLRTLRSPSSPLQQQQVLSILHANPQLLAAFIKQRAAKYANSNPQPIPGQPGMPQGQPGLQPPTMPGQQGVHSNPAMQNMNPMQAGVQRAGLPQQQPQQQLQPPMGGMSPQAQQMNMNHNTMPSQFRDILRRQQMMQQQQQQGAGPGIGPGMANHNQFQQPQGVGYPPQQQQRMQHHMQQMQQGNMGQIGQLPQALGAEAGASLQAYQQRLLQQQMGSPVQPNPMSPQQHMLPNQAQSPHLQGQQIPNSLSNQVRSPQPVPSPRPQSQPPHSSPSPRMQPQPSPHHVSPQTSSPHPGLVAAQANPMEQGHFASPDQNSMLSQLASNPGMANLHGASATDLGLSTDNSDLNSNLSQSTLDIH
Summary of the method: (§1)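 LN229-V6R cells carry a stably integrated hypoxia/HIF-inducible luciferase reporter. 3 × 10⁴ cells/well in DMEM with 10% serum, 24 h normoxia. Compound at 2.5, 5.0 or 10.0 μM in 1% DMSO, 1 h at 37 °C, then 24 h at 1% O2. Lysates mixed with luciferase substrate and read by luminometry, expressed as % of untreated control. Triplicates.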

[2] = biological target: Histone acetyltransferase p300 (Homo sapiens) (UniProt Q09472); assay: Inhibition of P300 CH1 domain-mediated HIF1 transcriptional activity in human LN229-V6R cells assessed as remaining activity at 2.5 uM incubated for 1 hr under normoxia followed by 24 hrs under hypoxia by luciferase reporter gene assay; format: cell-based; summary of the method: as §1
[3] = 1-Octanol-phosphate buffer distribution coefficient, log P of the compound at pH 7.4 by HPLC analysis; format: physicochemical
Summary of the method: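 Eluent methanol:water:triethylamine 70:30:0.1 at 2 mL/min, UV 254/280 nm. Calibrated with aniline, benzene, toluene and chlorobenzene plus two shake-flask-measured reference sulfonamides.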

[4] = Drug metabolism in mouse plasma after 24 hrs by HPLC analysis; format: ADME, cell-free; conditions: read-out: Drug metabolism
Summary of the method: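 Compound at 20 μM incubated in fresh mouse plasma at 37 °C with shaking for 24 h. Samples extracted with acetonitrile, dried and reconstituted. Quantified by C8 reverse-phase HPLC with photodiode-array detection, 2 μM α-naphthoflavone internal standard, standard curves 1-50 μM. Triplicates.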

Liver = assay: Half life in mouse liver homogenate by HPLC analysis at pH 7.4; format: ADME, tissue-based; conditions: in vitro
Summary of the method: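 Mouse liver homogenate in PBS pH 7.4 (1:2 w/v) incubated with 20 μM compound at 37 °C with shaking. Timed samples extracted with acetonitrile and analysed by C8 HPLC-PDA with 2 μM α-naphthoflavone internal standard, linear range 1-50 μM. Triplicates.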

[5] = biological target: Histone acetyltransferase p300 (Homo sapiens) (UniProt Q09472); assay: Inhibition of P300 CH1 domain-mediated HIFalpha protein expression in human LN229-V6R cells at 3 to 50 uM incubated for 1 hr under normoxia followed by 24 hrs under hypoxia by Western blot analysis; format: cell-based
Summary of the method: (§2)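 LN229-V6R cells, 2 × 10⁵ per 35 mm dish, grown 24 h under normoxia. Compound at 3-100 μM in 1% DMSO, 1 h normoxia, then 24 h at 1% O2. Lysed in SDS loading buffer and resolved on a 4-12.5% gradient gel. Immunoblotted for HIF-1α (1:500) with β-actin (1:3,000), HRP secondaries, ECL detection. Repeated at least twice.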

[6] = biological target: Histone acetyltransferase p300 (Homo sapiens) (UniProt Q09472); assay: Inhibition of P300 CH1 domain-mediated HIFalpha protein expression in human LN229-V6R cells at 100 uM incubated for 1 hr under normoxia followed by 24 hrs under hypoxia by Western blot analysis; format: cell-based; summary of the method: as §2
[7] = Cytotoxicity against human LN229 cells transfected with V6R incubated for 3 days under normoxic condition by SRB assay; format: functional, cell-based; conditions: LN-229, 72 h
Summary of the method: (§3)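 SRB growth assay: LN229-V6R, 2 × 10³ cells/well, attached 24 h under normoxia. Dosed at 3-100 μM in 1% DMSO, 1 h normoxia, then normoxia or hypoxia for 3 days. Cold 10% TCA fixation, 0.04% SRB stain, dye solubilized in 10 mM Tris pH 10, OD 564 nm. Quadruplicate or sextuplicate wells, two independent experiments; IC50 by curve fit.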

[8] = Aqueous solubility of the compound at pH 7.4 after 90 mins by laser nephelometric analysis; format: physicochemical; conditions: aqueous medium
Summary of the method: (§4)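 DMSO stocks (30 mg/mL) serially diluted, then diluted into phosphate-buffered saline at pH 7.4, 5.0 or 3.0. Final drug concentrations were 1.5–300 μg/mL with 1% DMSO. Incubated 90 min at ambient temperature, and laser nephelometry located the onset of precipitation. An internal control was included.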

[9] = 1-Octanol-phosphate buffer distribution coefficient, log P of the compound at pH 7.4 after 15 mins by shake flask method; format: physicochemical
Summary of the method: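 Shake-flask partition per OECD 107: 1-octanol and 0.2 M phosphate buffer pH 7.4 mutually presaturated by 24 h stirring at room temperature. 1-2 mg compound dissolved in 2 mL buffer-saturated octanol plus 2 mL octanol-saturated buffer, run in duplicate. Aqueous layer quantified by HPLC at 254 nm against standard curves.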

[10] = Cytotoxicity against human HFF1 cells incubated for 14 days under normoxic condition by clonogenecity assay; format: cell-based; conditions: HFF-1, 336 h
Summary of the method: (§5)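 Clonogenic assay in LN229 glioma or HFF-1 immortalized fibroblasts seeded at 200 or 1,000 cells/well and allowed to adhere 16 h under normoxia. Compound at 6.25-100 μM final, 1% DMSO. Plates held 1 h under normoxia, then 14 days at 21% or 1% O2. Colonies stained with 0.9% crystal violet and counted. IC50 from exponential/polynomial fit (R² ≥ 0.8).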

[11] = Cytotoxicity against human HFF1 cells incubated for 1 hr under normoxic condition followed by 14 days under hypoxic condition by clonogenecity assay; format: cell-based; conditions: HFF-1; summary of the method: as §5
[12] = Cytotoxicity against human LN229 cells transfected with V6R incubated for 1 hr under normoxic condition followed by 14 days under hypoxic condition by clonogenecity assay; format: functional, cell-based; conditions: LN-229
[13] = Cytotoxicity against human LN229 cells transfected with V6R incubated for 1 hr under normoxic condition followed by 3 days under hypoxic condition by SRB assay; format: functional, cell-based; conditions: LN-229; summary of the method: as §3
[14] = Aqueous solubility of the compound at pH 5 after 90 mins by laser nephelometric analysis; format: physicochemical; conditions: aqueous medium; summary of the method: as §4
[15] = biological target: Histone acetyltransferase p300 (Homo sapiens) (UniProt Q09472); assay: Inhibition of P300 CH1 domain-mediated HIF1 transcriptional activity in human LN229-V6R cells assessed as reduction in luciferase activity at 10 uM incubated for 1 hr under normoxia followed by 24 hrs under hypoxia by reporter gene assay; format: cell-based; summary of the method: as §1
[16] = Aqueous solubility of the compound at pH 3 after 90 mins by laser nephelometric analysis; format: physicochemical; conditions: aqueous medium; summary of the method: as §4
[17] = Cytotoxicity against human LN229 cells transfected with V6R incubated for 14 days under normoxic condition by clonogenecity assay; format: functional, cell-based; conditions: LN-229, 336 h
[18] = Aqueous solubility of the compound; format: physicochemical; conditions: aqueous medium
Summary of the method: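 Saturated suspension (1–2 mg in 2 mL distilled water) sonicated 30 min at room temperature, centrifuged 1,500 g, 20 °C, 5 min, then filtered through 0.2 μm PTFE. Filtrate quantified by HPLC-UV at 254 nm against standard curves. Three independent experiments, values averaged.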

[19] = biological target: Histone acetyltransferase p300 (Homo sapiens) (UniProt Q09472); assay: Inhibition of P300 CH1 domain-mediated HIF1 transcriptional activity in human LN229-V6R cells assessed as reduction in luciferase activity at 2.5 to 10 uM incubated for 1 hr under normoxia followed by 24 hrs under hypoxia by reporter gene assay; format: cell-based
Summary of the method: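 LN229-V6R cells carrying a stably integrated hypoxia/HIF-inducible luciferase reporter were seeded at 3 × 10⁴/well in DMEM with 10% serum and grown 24 h under normoxia. Compound was added at 2.5, 5.0 or 10.0 μM in 1% DMSO. Cells were held 1 h at 37 °C, then 24 h under hypoxia (1% O₂). Luciferase was read in lysates as percent of untreated control, in triplicate.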

[20] = biological target: Histone acetyltransferase p300 (Homo sapiens) (UniProt Q09472); assay: Inhibition of P300 CH1 domain-mediated HIFalpha protein expression in human LN229-V6R cells incubated for 1 hr under normoxia followed by 24 hrs under hypoxia by Western blot analysis; format: cell-based; summary of the method: as §2

Row | SMILES | inhibition (LN-229) | inhibition [1] | Activity [2] [%] | logD [3] | metabolised at 24 h [4] [%] | t1/2 (Liver) [h] | further results
1 | CC(C)CN(Cc1ccc2c(c1)C=CC(C)(C)O2)S(=O)(=O)c1nccn1C | inactive | Dose-dependent effect | 74 | 3.1 |  |  | 
2 | CC1(C)C=Cc2cc(CN(CC3CC3)S(=O)(=O)c3ccccn3)ccc2O1 | inactive | Dose-dependent effect | 49 | 3.1 | < 1 | 13 | 
3 | CC(C)CN(Cc1ccc2c(c1)C=CC(C)(C)O2)S(=O)(=O)c1nccs1 | inactive | Dose-dependent effect | 78 | 4.4 |  |  | 
4 | CC1(C)C=Cc2cc(CN(C3CC3)S(=O)(=O)c3ccccn3)ccc2O1 | inactive | Dose-dependent effect | 71 | 3 |  |  | 
5 | CC(C)N(Cc1ccc2c(c1)C=CC(C)(C)O2)S(=O)(=O)c1ccccn1 | inactive | Dose-dependent effect | 55 |  | < 1 | 20 | inhibition [5]: inactive; inhibition [6]: Active; IC50 [7]: 100 µM; solubility kinetic at 1.5 h [8]: < 15 µg/mL; logD at 0.25 h [9]: 2; IC50 [10]: 62 µM; IC50 [11]: 93 µM; IC50 [12]: 134 µM; IC50 [13]: 126 µM; solubility kinetic at 1.5 h [14]: 16 µg/mL (≈ 43 µM); inhibition [15]: 60%; solubility kinetic at 1.5 h [16]: 17 µg/mL (≈ 45.6 µM); IC50 [17]: 82 µM
6 | COc1ccc(S(=O)(=O)N(Cc2ccc3c(c2)C=CC(C)(C)O3)c2ccccc2)cc1OC | inactive |  | 28 | 3.7 | < 1 | 11 | solubility [18]: 9 nM (≈ 4.19 ng/mL); inhibition [19]: Active; solubility kinetic at 1.5 h [8]: < 15 µg/mL; solubility kinetic at 1.5 h [14]: < 15 µg/mL; solubility kinetic at 1.5 h [16]: < 15 µg/mL
7 | CC(C)CN(Cc1cc(O)c2c(c1)C=CC(C)(C)O2)S(=O)(=O)c1ccncc1 | inactive | Dose-dependent effect | 59 | 1.2 | < 1 |  | IC50 [7]: 92 µM; IC50 [10]: 22 µM; IC50 [11]: 40 µM; IC50 [12]: 30 µM; IC50 [13]: 113 µM; inhibition [15]: > 60%; inhibition [20]: Dose-dependent effect; IC50 [17]: 23 µM
8 | COc1cc(CN(C(C)C)S(=O)(=O)c2ccccn2)cc2c1OC(C)(C)C=C2 | inactive | Dose-dependent effect | 61 |  | < 1 | 15 | IC50 [7]: 73 µM; logD at 0.25 h [9]: 1.3; IC50 [10]: 55 µM; IC50 [11]: > 100 µM; IC50 [12]: > 100 µM; IC50 [13]: 146 µM; inhibition [15]: > 60%; inhibition [20]: Dose-dependent effect; IC50 [17]: 69 µM
9 | CO[C@H]1/C=C\C=C(/C)C(=O)NC2=CC(=O)C(NCCN(C)C)=C(C[C@@H](C)C[C@H](OC)[C@H](O)[C@@H](C)/C=C(\C)[C@@H]1OC(N)=O)C2=O (stereo in doubt) | Active |  |  |  |  |  | 
10 | CC1(C)C=Cc2cc(CN(C3CCCC3)S(=O)(=O)c3ccccn3)ccc2O1 | inactive | Dose-dependent effect | 60 | 3.8 |  |  | 
11 | CC1(C)C=Cc2cc(CN(C3CCC3)S(=O)(=O)c3ccccn3)ccc2O1 | inactive | Dose-dependent effect | 53 | 3 |  |  | 
12 | CC(C)CN(Cc1cc(O)c2c(c1)C=CC(C)(C)O2)S(=O)(=O)c1ccccn1 | inactive | Dose-dependent effect | 43 | 1.3 |  | 15 | 
13 | CC(C)CN(Cc1ccc2c(c1)C=CC(C)(C)O2)S(=O)(=O)c1ccccn1 | inactive | Dose-dependent effect | 85 | 4.1 |  |  | 
14 | CC(C)CN(Cc1ccc2c(c1)C=CC(C)(C)O2)S(=O)(=O)c1ccncc1 | inactive | Dose-dependent effect | 63 | 3.6 |  |  | 
